The values below come from ChEMBL document CHEMBL1132312, “Conformationally constrained butyrophenones with mixed dopaminergic (D(2)) and serotoninergic (5-HT(2A), 5-HT(2C)) affinities: synthesis, pharmacology, 3D-QSAR, and molecular modeling of (aminoalkyl)benzo- and -thienocycloalkanones as putative atypical antipsychotics” (J Med Chem, 1999).

For test [1], the system named is Mus musculus. Put plainly: In vivo Antipsychotic activity was quantified by induction of catalepsy in mice. The test is classed as functional. In short, it runs like this: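 Male CD1 mice, 27 ± 3 g, 6-12 per group, tested 30 min after dosing. Forepaws placed on one horizontal wire, hindpaws on another 6 cm away and 2 cm lower. Holding the posture for more than 30 s scored as catalepsy. ED50 by Litchfield-Wilcoxon.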

Test [2] concerns Mus musculus. Put plainly: In vivo Antipsychotic activity was quantified by inhibition of apomorphine-induced climbing(CL 95%) by mice. In kind it is functional. The procedure, abridged:
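Male CD1 mice given test drug or vehicle, then 2 mg/kg apomorphine 30 min later. Housed singly in wire cylinders; 6 per dose, 12 controls. Climbing scored 0-2 every 10 min over 30 min. Scores at 20 and 30 min summed and averaged per group. ED50 from nonlinear curve fitting.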

In test [3] the target is T1, D(1A) dopamine receptor (Rattus norvegicus, UniProt P18901). Put plainly: In vitro ability to displace [3H]SCH-23390 binding from Dopamine receptor D1 in rat striatal membrane. The test is classed as cell membranes. In short, it runs like this: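 Striatal membranes from male Sprague-Dawley rats, washed in Tris-HCl with 5 mM EDTA. Resuspended at 1.00 mg wet weight/750 µL in 50 mM Tris-HCl pH 7.4 with 120 mM NaCl, 5 mM KCl, 2 mM CaCl2 and 1 mM MgCl2. [3H]SCH23390 competition in duplicate, 15 min at 37 °C, filtered. Nonspecific binding defined with 1 µM final SCH23390. Ki = IC50/(1 + D/Kd).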
T1 sequence (P18901 whole entry): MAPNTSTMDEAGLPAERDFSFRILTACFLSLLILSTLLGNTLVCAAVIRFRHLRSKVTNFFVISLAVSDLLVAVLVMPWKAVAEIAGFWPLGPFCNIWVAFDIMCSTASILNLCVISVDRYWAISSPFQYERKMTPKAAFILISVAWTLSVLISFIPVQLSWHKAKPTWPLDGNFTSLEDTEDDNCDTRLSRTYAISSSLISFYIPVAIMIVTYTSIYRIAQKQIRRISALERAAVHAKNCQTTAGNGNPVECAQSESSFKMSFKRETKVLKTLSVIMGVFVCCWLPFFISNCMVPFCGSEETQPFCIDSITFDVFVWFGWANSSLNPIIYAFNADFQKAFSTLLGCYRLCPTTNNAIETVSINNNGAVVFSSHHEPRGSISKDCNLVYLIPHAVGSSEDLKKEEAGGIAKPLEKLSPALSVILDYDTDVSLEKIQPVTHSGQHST

Test [4] has as its target T2, 5-hydroxytryptamine receptor 2A (Rattus norvegicus, UniProt P14842). Put plainly: In vitro ability to displace [3H]ketanserin binding from 5-hydroxytryptamine 2A receptor in rat membrane.
Test [5] can be described thus: pA2 value was evaluated by measuring the inhibition of the 5-HT-induced contraction of rat aorta. In kind it is functional, tissue-based. In short, it runs like this:
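Thoracic aorta rings, denuded, from male 250-350-g Sprague-Dawley rats. Isometric force recorded after 60 min equilibration under 2 g load, then sensitized with 10 µM 5-HT for 8 min.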

In test [6] the target is T1, D(1A) dopamine receptor. Put plainly: In vitro ability to displace [3H]SCH-23390 binding from Dopamine 1 (D1) receptor in rat striatal membrane. The test is classed as cell membranes.
For test [7], the target named is T2, 5-hydroxytryptamine receptor 2A. Put plainly: Compound was tested in vitro for its binding affinity towards 5-hydroxytryptamine 2A receptor from rat frontal cortex using [3H]-ketanserin as radioligand. In kind it is tissue-based. The procedure, abridged: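 Frontal cortex from male 200-250-g Sprague-Dawley rats, homogenized in 0.32 M sucrose, then washed. Pellet incubated 15 min at 37 °C to strip endogenous 5-HT. Assay buffer Tris-HCl pH 8.07 with 4 mM CaCl2 and 0.1% ascorbic acid. [3H]ketanserin competition run in triplicate, 30 min at 37 °C, with GF/C filtration. Nonspecific binding defined with methysergide. Ki = IC50/(1 + D/Kd), with Kd taken from saturation binding.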

T2 sequence (P14842 whole entry): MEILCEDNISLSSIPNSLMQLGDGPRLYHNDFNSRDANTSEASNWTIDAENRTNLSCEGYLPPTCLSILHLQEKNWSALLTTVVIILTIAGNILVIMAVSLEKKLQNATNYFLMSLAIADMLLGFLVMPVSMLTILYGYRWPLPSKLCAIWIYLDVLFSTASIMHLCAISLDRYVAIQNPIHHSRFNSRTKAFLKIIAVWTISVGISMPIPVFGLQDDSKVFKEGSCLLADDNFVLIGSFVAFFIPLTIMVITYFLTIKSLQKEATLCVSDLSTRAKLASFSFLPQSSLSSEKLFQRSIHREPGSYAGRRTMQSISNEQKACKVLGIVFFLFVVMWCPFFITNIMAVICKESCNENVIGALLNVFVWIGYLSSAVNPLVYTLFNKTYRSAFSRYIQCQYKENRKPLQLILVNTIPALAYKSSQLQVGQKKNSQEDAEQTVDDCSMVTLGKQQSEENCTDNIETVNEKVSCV

The term ED50 denotes the dose at which the effect has come halfway, by size or by number of responders. The term Ki denotes the equilibrium dissociation constant of an inhibitor or competing ligand from its target. A higher Ki goes with lower affinity. As to `Cl.O=C1c2ccsc2CC1CCN1CCC(c2noc3cc(F)ccc23)CC1` (stereo unspecified), the 50% effective dose (ED50) with Mus musculus [1] is greater than 20 mg/kg; in the test on Mus musculus [2], 0.47 mg/kg. The values for the Ki (on D(1A) dopamine receptor [3]; in test [4]) were 126 nM and 1.74 nM, respectively.

For orientation: pA2 means the negative logarithm of the molar antagonist concentration that doubles the agonist concentration needed for the same response. Low readings indicate lower antagonist potency, high ones higher antagonist potency. For the molecule `Cl.O=C(c1ccc(F)cc1)C1CCN(CCC2CCc3sccc3C2=O)CC1` (stereo unspecified), the ED50 in the test with Mus musculus [1] is greater than 4 mg/kg; in the test with Mus musculus [2], 2.03 mg/kg. The pA2 in test [5] is 9.02. The figures for the Ki (on D(1A) dopamine receptor [3]; in test [4]) were 1380 nM and 1.45 nM, respectively.

In turn, `O=C(CCCN1CCN(CC2CC(=O)c3ccccc3C2)CC1)c1ccc(F)cc1` (stereo unspecified) showed a pA2 in test [5] of 7.27. The molecule also had a Ki in test [4] of 17.8 nM.

For `COc1ccccc1N1CCN(CC2CC(=O)c3ccccc32)CC1.Cl` (stereo unspecified), the 50% effective dose (ED50) in the test on Mus musculus [1] and in the test with Mus musculus [2] was greater than 8 mg/kg in each case. The pA2 in test [5] was 6.21. The Ki on D(1A) dopamine receptor [3] is 3720 nM; in test [4], 891 nM.

Consider `Cl.O=C(CCCN1CCN(CC2CC(=O)c3ccccc32)CC1)c1ccc(F)cc1` (stereo unspecified), for which the ED50 with Mus musculus [1] and in the test on Mus musculus [2] was greater than 8 mg/kg each time. In test [5], this molecule returned a pA2 of 7.2. Moreover, the inhibition constant Ki at D(1A) dopamine receptor [3] is 7080 nM; in test [4], 45.7 nM.

Take `Cl.O=C1CC(CN2CCC(c3noc4cc(F)ccc34)CC2)Cc2sccc21` (stereo unspecified): the ED50 is greater than 8 mg/kg in the test with Mus musculus [1] and 1.46 mg/kg in the test with Mus musculus [2]. The Ki on D(1A) dopamine receptor [6] was 129 nM; in test [4], 4.68 nM. Moreover, the pA2 in test [5] is given as 9.13.

With `O=C(O)C(=O)O.O=C(c1ccc(F)cc1)C1CCN(CCC2Cc3sccc3C2=O)CC1` (stereo unspecified), the figures for the ED50 in the test with Mus musculus [1] and with Mus musculus [2] were greater than 16 mg/kg and 65 mg/kg, respectively. The same molecule registered a pA2 in test [5] of 8.92. Moreover, the figures for the Ki (on D(1A) dopamine receptor [3]; in test [4]) were 2510 nM and 7.08 nM, respectively.

For `Cl.O=C1CC(CN2CCC(C(=O)c3ccc(F)cc3)CC2)Cc2sccc21` (stereo unspecified), the ED50 is greater than 16 mg/kg in the test on Mus musculus [1] and 1.25 mg/kg in the test on Mus musculus [2]. Also, the values for the Ki (on D(1A) dopamine receptor [6]; in test [4]) were 427 nM and 57.5 nM, respectively. The same molecule registered a pA2 in test [5] of 7.82.

For the molecule `Cl.O=C1CC(CN2CCC(C(=O)c3ccc(F)cc3)CC2)c2ccccc21` (stereo unspecified), the ED50 with Mus musculus [1] was greater than 4 mg/kg; in the test on Mus musculus [2] it was greater than 7 mg/kg. In test [5], this molecule showed a pA2 of 8.13. For the same molecule, the Ki at D(1A) dopamine receptor [3] is 1550 nM; in test [4] it was 26.3 nM.

For the molecule `Cl.O=C1c2sccc2CCC1CCN1CCC(c2noc3cc(F)ccc23)CC1` (stereo unspecified), the values for the ED50 in the test with Mus musculus [1] and in the test with Mus musculus [2] were greater than 2 mg/kg and 0.5 mg/kg, respectively. In addition, the results for the Ki (at D(1A) dopamine receptor [6]; in test [4]) were 135 nM and 6.76 nM, respectively.

For `Cc1nc2n(c(=O)c1CCN1CCC(c3noc4cc(F)ccc34)CC1)CCCC2` [RISPERIDONE], the ED50 in the test with Mus musculus [1] was greater than 2 mg/kg; in the test on Mus musculus [2], 0.09 mg/kg.

Consider `O=C(c1ccc(F)cc1)C1CCN(CCC2CCc3ccccc3C2=O)CC1` (stereo unspecified), for which, in test [5], the pA2 is given as 7.47.

For the molecule `Cl.O=C(CCCN1CCN(CCC2CCc3sccc3C2=O)CC1)c1ccc(F)cc1` (stereo unspecified), the ED50 in the test on Mus musculus [1] and in the test with Mus musculus [2] was greater than 15 mg/kg in each case. Also, the Ki at D(1A) dopamine receptor [6] was 3090 nM; in test [7] it was 288 nM. The molecule also yielded a pA2 in test [5] of 6.83.

As for `COc1ccccc1N1CCN(CC2CC(=O)c3ccsc3C2)CC1.Cl` (stereo unspecified), the ED50 in the test with Mus musculus [1] and with Mus musculus [2] was greater than 8 mg/kg each time. Also, the Ki was greater than 10000 nM on D(1A) dopamine receptor [6] and 1510 nM in test [4]. Further, the pA2 in test [5] is 5.9.

As for `O=C(CCCN1CCC(O)(c2ccc(Cl)cc2)CC1)c1ccc(F)cc1` [HALOPERIDOL], the ED50 in the test with Mus musculus [1] was 0.67 mg/kg; in the test on Mus musculus [2], 0.14 mg/kg.

With `O=C(CCCN1CCN(CCC2Cc3ccccc3C2=O)CC1)c1ccc(F)cc1` (stereo unspecified), the figures for the Ki (on D(1A) dopamine receptor [6]; in test [4]) were 1320 nM and 123 nM, respectively. Besides, the pA2 in test [5] was 7.3.

As to `Cl.O=C(c1ccc(F)cc1)C1CCN(CCC2CCc3ccsc3C2=O)CC1` (stereo unspecified), the ED50 in the test with Mus musculus [1] is greater than 4 mg/kg; in the test with Mus musculus [2], 1.98 mg/kg. In addition, the Ki on D(1A) dopamine receptor [6] is 562 nM; in test [4] it was 11.2 nM.

The molecule `O=C1CC(CN2CCC(C(=O)c3ccc(F)cc3)CC2)Cc2ccccc21` (stereo unspecified) registered a pA2 in test [5] of 7.86.

The molecule `COc1ccccc1N1CCN(CC2CC(=O)c3ccccc3C2)CC1` (stereo unspecified) registered a pA2 in test [5] of 6.48. In test [4], the affinity, expressed as Ki, was 513 nM.

`COc1ccccc1N1CCN(CCC2CCc3ccccc3C2=O)CC1` (stereo unspecified) came in with a pA2 in test [5] of 6.72. Also, the figures for the Ki (at D(1A) dopamine receptor [3]; in test [4]) were 1480 nM and 40.7 nM, respectively.

In test [5], `O=C(c1ccc(F)cc1)C1CCN(CCC2Cc3ccccc3C2=O)CC1` (stereo unspecified) came in with a pA2 of 8.12.

Consider `O=C(CCCN1CCN(CCC2Cc3sccc3C2=O)CC1)c1ccc(F)cc1` (stereo unspecified), for which the figures for the median effective dose (ED50) in the test with Mus musculus [1] and in the test with Mus musculus [2] were greater than 15 mg/kg and 3.34 mg/kg, respectively. The pA2 in test [5] stood at 7.63. The results for the Ki (on D(1A) dopamine receptor [3]; in test [4]) were 324 nM and 42.7 nM, respectively.

As for `O=C(CCCN1CCN(CCC2CCc3ccccc3C2=O)CC1)c1ccc(F)cc1` (stereo unspecified), the Ki at D(1A) dopamine receptor [6] is 1350 nM; in test [4] it was 72.4 nM. This molecule gave a pA2 in test [5] of 7.35.

Take `O=C(c1ccc(F)cc1)C1CCN(CCC2CCCc3ccccc3C2=O)CC1` (stereo unspecified): the pA2 in test [5] amounted to 6.75. The inhibition constant (Ki) in test [4] was 13.2 nM.

With `Cl.O=C1c2ccsc2CCC1CCN1CCC(c2noc3cc(F)ccc23)CC1` (stereo unspecified), the ED50 with Mus musculus [1] was greater than 2 mg/kg; with Mus musculus [2], 0.79 mg/kg. In addition, the Ki was 295 nM at D(1A) dopamine receptor [6] and 2.75 nM in test [7]. This molecule also returned a pA2 in test [5] of 9.87.

With `COc1ccccc1N1CCN(CCC2CCc3sccc3C2=O)CC1.Cl` (stereo unspecified), the 50% effective dose (ED50) in the test on Mus musculus [1] and with Mus musculus [2] was greater than 8 mg/kg each time. The Ki at D(1A) dopamine receptor [6] is 5370 nM; in test [4], 145 nM. In addition, the pA2 in test [5] worked out at 6.95.

On to `Cl.O=C(CCCN1CCN(CC2CC(=O)c3ccsc3C2)CC1)c1ccc(F)cc1` (stereo unspecified), for which the 50% effective dose (ED50) with Mus musculus [1] was greater than 2 mg/kg; with Mus musculus [2], greater than 8 mg/kg. Also, the Ki on D(1A) dopamine receptor [6] was 1350 nM; in test [4], 107 nM. In test [5], this molecule returned a pA2 of 7.79.

Consider `CN1CCN(C2=Nc3cc(Cl)ccc3Nc3ccccc32)CC1` [CLOZAPINE], for which the ED50 with Mus musculus [1] is greater than 50 mg/kg; in the test with Mus musculus [2] it was 2.21 mg/kg.
